Test results published in ChEMBL document CHEMBL1150216, “Flavonol glycosides and steroidal saponins from the leaves of Cestrum nocturnum and their cytotoxicity” (J Nat Prod, 2001).
In brackets after ≈: the same amount, converted by molar mass.

Experiments:
[1] = Cytotoxicity against human HGF cells after 24 by MTT assay; format: cell-based; conditions: read-out: LD50 (the source's name)
In short: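 Primary human gingival fibroblasts from a healthy person's gingival biopsy, explant-cultured in α-MEM with 30% FBS and antibiotics, used at passages 5–7. Cells were seeded at 6×10^3 into 96-well plates for 24 h, PBS-washed, and exposed to compound for 24 h. Viability was read by MTT (0.2 mg/mL, 4 h), DMSO lysis and A540, giving LD50 in µg/mL.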

HSC-2 = test: Cytotoxicity against human HSC2 cells after 24 by MTT assay; format: functional; conditions: read-out: LD50 (the source's name)

| SMILES | CC50 [1] | CC50 (HSC-2) |
| --- | --- | --- |
| C[C@@H]1CC[C@@]2(OC1)O[C@H]1C[C@H]3[C@@H]4CC=C5C[C@@H](O[C@@H]6O[C@H](CO)[C@@H](O[C@@H]7O[C@@H](C)[C@H](O[C@@H]8O[C@@H](C)[C@H](O)[C@@H](O)[C@H]8O)[C@@H](O)[C@H]7O)[C@H](O)[C@H]6O[C@@H]6O[C@@H](C)[C@H](O)[C@@H](O)[C@H]6O)CC[C@]5(C)[C@H]4CC[C@]3(C)[C@H]1[C@@H]2C [PENNOGENIN RAHAMNOSYL CHACOTRIOSIDE] | 2.8 µg/mL (≈ 2.76 µM) | 2 µg/mL (≈ 1.97 µM) |
| C[C@@H]1CC[C@@]2(OC1)O[C@H]1C[C@H]3[C@@H]4CC=C5C[C@@H](O[C@@H]6O[C@H](CO)[C@H](O[C@@H]7O[C@H](CO)[C@@H](O)[C@H](O[C@@H]8OC[C@@H](O)[C@H](O)[C@H]8O)[C@H]7O[C@@H]7O[C@H](CO)[C@@H](O)[C@H](O[C@@H]8O[C@H](CO)[C@@H](O)[C@H](O)[C@H]8O)[C@H]7O)[C@H](O)[C@H]6O)[C@H](O)C[C@]5(C)[C@H]4CC[C@]3(C)[C@H]1[C@@H]2C | 31 µg/mL (≈ 25.6 µM) | 2.7 µg/mL (≈ 2.23 µM) |
| C[C@@H]1CC[C@@]2(OC1)O[C@H]1C[C@H]3[C@@H]4CC=C5C[C@@H](O[C@@H]6O[C@H](CO)[C@@H](O[C@@H]7O[C@@H](C)[C@H](O[C@@H]8O[C@@H](C)[C@H](O)[C@@H](O)[C@H]8O)[C@@H](O)[C@H]7O)[C@H](O)[C@H]6O[C@@H]6O[C@@H](C)[C@H](O)[C@@H](O)[C@H]6O)[C@H](O)C[C@]5(C)[C@H]4CC[C@]3(C)[C@H]1[C@@H]2C | 9.1 µg/mL (≈ 8.82 µM) | 5.5 µg/mL (≈ 5.33 µM) |
| C[C@@H]1O[C@@H](OC[C@H]2O[C@@H](Oc3c(-c4ccc(O)cc4)oc4cc(O)cc(O)c4c3=O)[C@H](O[C@@H]3OC[C@@H](O)[C@H](O)[C@H]3O)[C@@H](O)[C@@H]2O)[C@H](O)[C@H](O)[C@H]1O [CAMELLIASIDE B] | > 400 µg/mL | > 400 µg/mL |
| C[C@@H]1CC[C@@]2(OC1)O[C@H]1C[C@H]3[C@@H]4CC=C5C[C@@H](O[C@@H]6O[C@H](CO)[C@H](O[C@@H]7O[C@H](CO)[C@@H](O)[C@H](O[C@@H]8OC[C@@H](O)[C@H](O)[C@H]8O)[C@H]7O[C@@H]7O[C@H](CO)[C@@H](O)[C@H](O[C@@H]8O[C@H](CO)[C@@H](O)[C@H](O)[C@H]8O)[C@H]7O)[C@H](O)[C@H]6O)[C@H](O)C[C@]5(C)[C@H]4CC[C@]3(C)[C@@]1(O)[C@@H]2C | 34 µg/mL (≈ 27.7 µM) | 5.5 µg/mL (≈ 4.48 µM) |
| C[C@@H]1CC[C@@]2(OC1)O[C@H]1[C@@H](O)[C@H]3[C@@H]4CC=C5C[C@@H](O[C@@H]6O[C@H](CO)[C@H](O[C@@H]7O[C@H](CO)[C@@H](O)[C@H](O[C@@H]8OC[C@@H](O)[C@H](O)[C@H]8O)[C@H]7O[C@@H]7O[C@H](CO)[C@@H](O)[C@H](O[C@@H]8O[C@H](CO)[C@@H](O)[C@H](O)[C@H]8O)[C@H]7O)[C@H](O)[C@H]6O)[C@H](O)C[C@]5(C)[C@H]4CC[C@]3(C)[C@H]1[C@@H]2C | 22 µg/mL (≈ 17.9 µM) | 4.4 µg/mL (≈ 3.59 µM) |
| C[C@@H]1CC[C@@]2(OC1)O[C@H]1C[C@H]3[C@@H]4CC=C5C[C@@H](O[C@@H]6O[C@H](CO)[C@H](O[C@@H]7O[C@H](CO)[C@@H](O)[C@H](O[C@@H]8OC[C@@H](O)[C@H](O)[C@H]8O)[C@H]7O[C@@H]7O[C@H](CO)[C@@H](O)[C@H](O)[C@H]7O)[C@H](O)[C@H]6O)[C@H](O)C[C@]5(C)[C@H]4CC[C@]3(C)[C@H]1[C@@H]2C | 37 µg/mL (≈ 35.3 µM) | 12 µg/mL (≈ 11.4 µM) |
| C[C@@H]1CC[C@@]2(OC1)O[C@H]1C[C@H]3[C@@H]4CC=C5C[C@@H](O[C@@H]6O[C@H](CO)[C@H](O[C@@H]7O[C@H](CO)[C@@H](O)[C@H](O[C@@H]8OC[C@@H](O)[C@H](O)[C@H]8O)[C@H]7O[C@@H]7O[C@H](CO)[C@@H](O)[C@H](O)[C@H]7O)[C@H](O)[C@H]6O)[C@H](O)C[C@]5(C)[C@H]4CC[C@]3(C)[C@@]1(O)[C@@H]2C | 58 µg/mL (≈ 54.5 µM) | 13 µg/mL (≈ 12.2 µM) |
